# 697 NFkB inh: inhibitors of PMA/ionomycin-induced NF-kB reporter, 697 cells, primary screen, B-cell NF-kB inhibitor project, cell-based, luminescence, uHTS | 330,000 compounds, 0.33% hits | inhibition, % at 4 µM | 697 B-cell NF-kB luciferase reporter, 16 h; in the data active means inhibition above about 35%
# Jurkat NFkB inh: inhibitors of induced NF-kB luciferase reporter, primary screen, TCR NF-kB activation inhibitor project, cell-based, luminescence, uHTS; inhibition, % at 4 µM; AID 435003, 2010; Jurkat, PMA/ionomycin-induced NF-kB luciferase reporter; 330,000 compounds, 0.53% hits; in the data active means inhibition above about 50%
# NR2E3 ag-1: NR2E3 agonists in two-hybrid cells, primary screen, cell-based, luminescence, CHO-S, Gal4-NCOR/VP16-NR2E3; Photoreceptor-specific nuclear receptor (Homo sapiens), Q9Y5X4; 360,000 compounds, 0.35% hits; AID 602229, 2012; inhibition of corepressor binding, % at 3.98 µM; luciferase;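 active means inhibition above the mean of all tested compounds plus 3 SD, cut at about 70% in these data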;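 further: 0% = DMSO with NR2E3 transfected cells and 100% = cells lacking NR2E3 construct; higher means lower luciferase signal from less NR2E3 corepressor binding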
# Target sequence (Q9Y5X4 whole entry, looked up, the tested form may be a part): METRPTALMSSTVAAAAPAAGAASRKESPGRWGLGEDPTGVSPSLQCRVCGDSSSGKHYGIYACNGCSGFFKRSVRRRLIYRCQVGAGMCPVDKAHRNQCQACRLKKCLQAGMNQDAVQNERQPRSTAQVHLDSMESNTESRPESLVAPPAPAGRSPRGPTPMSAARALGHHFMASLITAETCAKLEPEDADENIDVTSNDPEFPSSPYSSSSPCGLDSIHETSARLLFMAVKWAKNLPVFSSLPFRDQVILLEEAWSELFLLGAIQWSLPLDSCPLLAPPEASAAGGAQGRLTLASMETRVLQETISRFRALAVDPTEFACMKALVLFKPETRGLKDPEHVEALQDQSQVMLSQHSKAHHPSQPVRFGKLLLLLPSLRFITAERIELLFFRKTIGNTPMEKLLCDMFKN
# NR2E3 ag-2: inhibitors of NR2E3-RetCOR corepressor binding, primary screen, NR2E3 agonist project, biochemical, TR-FRET, GST-NR2E3, biotin-RetCOR; Photoreceptor-specific nuclear receptor (Homo sapiens), Q9Y5X4; 1536-well; 320,000 compounds, 0.12% hits; inhibition of corepressor binding, % at 4.78 µM;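 active means percent inhibition above the cutoff of mean plus 3 SD of all tested compounds, set per screening campaign, cut at about 20% in these data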;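 further: 0% = DMSO wells and 100% = biotin wells as full block of FRET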
#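 Material: NR2E3–RetCOR corepressor complex | Quantity: 1.35 nM GST-tagged NR2E3 final | Schedule: 5 h at 4 °C | Replication: Singlicate compound wells | Reagent: RetCOR corepressor, biotinylated, 7 nM | Controls: Biotin wells as high control, 0.6% DMSO wells as low control | Signal: TR-FRET, Eu(K)-anti-GST donor, streptavidin-D2 acceptor, ex 340, em 617/671 nm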
# GASC-1 inh: inhibitors of GASC-1 histone demethylase, primary screen, biochemical, fluorescence, DELFIA europium; inhibition, % at 2.35 µM; 330,000 compounds, 0.069% hits; GST-JMJD2C(1-420) H3K9me3 demethylation;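 active means more than half of a compound's replicate wells show inhibition beyond 50%, single wells judged on their own value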;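 further: signal counts dimethyl H3K9 product captured on neutravidin plate; 0% = median of DMSO wells and 100% = 0.3 times that DMSO median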
# GalR3 antag: GalR3 antagonists in HEK293 cells, primary screen, cell-based, fluorescence readout | Galanin receptor type 3 (Homo sapiens), O60755 | HEK293 GalR3-CNG cAMP membrane potential fluorescence; galR3 body fused to GalR1 C-terminus | inhibition, % at 3 µM | 360,000 compounds, 0.44% hits;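 active means inhibition above the screen-wide average plus 3 SD, cut at about 13% in these data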;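 further: forskolin and galanin both at EC90 stimulate the cells; cAMP rise reported by CNG channel membrane potential dye signal; 0% = forskolin plus galanin with DMSO and 100% = forskolin alone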
# Target sequence (O60755 1-299 limits assumed): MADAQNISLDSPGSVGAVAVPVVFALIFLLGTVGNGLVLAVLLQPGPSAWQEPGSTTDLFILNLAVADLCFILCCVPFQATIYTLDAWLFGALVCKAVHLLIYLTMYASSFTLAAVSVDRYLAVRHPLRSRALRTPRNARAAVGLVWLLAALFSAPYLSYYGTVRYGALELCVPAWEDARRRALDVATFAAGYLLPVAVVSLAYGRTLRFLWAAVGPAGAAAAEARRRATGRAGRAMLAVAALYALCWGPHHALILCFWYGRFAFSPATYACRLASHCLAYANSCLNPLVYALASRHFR
# Jurkat NFkB conf: PMA/ionomycin-induced NF-kB reporter inhibitors, Jurkat retest, confirmation, T-cell NF-kB inhibitor project, cell-based, luminescence, single concentration. shares compounds with Jurkat NFkB inh. Jurkat NF-kB luciferase, 16 h. inhibition, % at 4 µM. 2,700 compounds, 27% hits;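 active means inhibition reaching about 45% at 4 µM in either replicate, limit read from the data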;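 further: plate controls were PMA/ionomycin stimulated DMSO wells for no effect and unstimulated DMSO wells for full effect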
# 697 NFkB conf: PMA/ionomycin-induced NF-kB reporter inhibitors, 697 retest, confirmation, B-cell NF-kB inhibitor project, cell-based, luminescence, single concentration; inhibition, % at 4 µM; 697 B-cell NF-kB luciferase, 16 h; shares compounds with 697 NFkB inh; 2,000 compounds, 35% hits; in the data active means inhibition mostly above about 28%, no sharp cut-off; inactive means mostly below about 22%
# An asterisk follows results filed as active; i = inactive; x = not tested or not shown. Most compounds without a hit are left out; they make up all but 1.5% or so of the library.
SMILES,697 NFkB inh,Jurkat NFkB inh,NR2E3 ag-1,NR2E3 ag-2,GASC-1 inh,GalR3 antag,Jurkat NFkB conf,697 NFkB conf
C/C(=N\NC(=S)NCCc1ccccc1)c1cccc(Br)c1,6.2,-0.8,26.6,-1.9,12.1,1.5,x,x
CC(C)(C)C(=O)Nc1sc(-c2ccccc2)cc1C(=O)O,i,-19.7,-143.1,3.2,5.3,4.5,x,i
O=C(Nc1ccc(N2CCCCC2)c(Cl)c1)c1cccnc1,i,-152.7,-109.9,1.8,3.2,-1.6,-47.5,-266.6
O=C(/C=C/Nc1ccc(F)cc1F)c1ccc(Br)cc1,-255.2,-166.9,-129.3,-0.2,6.9,-4.8,-30.0,-62.3
CC(=Nc1ccc(C)cc1C)c1sc2ccccc2c1O,-172.6,-202.5,-124.0,5.3,-0.6,-5.3,-39.6,x
CC(C)(C)C(=O)/C(=C/c1ccncc1)n1cncn1,37.3*,54.2*,0.6,3.0,8.2,5.8,31.1,42.1*
O=C(CSc1ccc2ccccc2n1)Nc1ccc(N2CCOCC2)cc1,-18.6,-32.2,-13.9,1.3,4.1,-5.8,x,x
COc1ccc2oc(=O)c(C(=O)Nc3ccccc3O)cc2c1,-279.5,-200.6,-149.7,1.4,-5.0,0.0,-107.7,-296.4
Cc1cc(C)cc(NC(=O)c2cc(C)n(Cc3cccs3)c2C)c1,-291.1,92.5*,-117.8,-0.9,0.8,-4.4,96.8*,-73.8
Cc1ccc(Nc2nc3ccccc3s2)cc1,-287.6,-152.6,-158.1,-1.6,4.2,-3.6,-123.6,-265.4
CC(C)c1ccc(NC(=O)c2ccc(Br)o2)cc1,-262.4,-172.1,-139.8,-2.0,1.0,-5.5,-118.9,-294.6
O=C1N(c2ccccc2)CCN1c1ccccc1,-268.9,-184.6,-125.0,3.4,32.5,-8.0,-110.7,-179.8
CCO/N=C(\N)c1[nH]ncc1Br,10.0,9.4,14.7,3.1,32.5,-5.4,x,x
CCOc1ccc(C2C(C(=O)OC)=CN(C(C)c3ccccc3)C=C2C(=O)OC)cc1 (stereo not drawn),17.0,17.7,-31.5,0.9,-1.3,-14.9,x,x
COc1cc2c(c(OC)c1OC)-c1ccc(OC)c(=O)cc1[C@@H](NC(C)=O)CC2,-252.6,71.0*,32.3,4.2,4.0,x,68.9*,-172.2
C/C(Cl)=C\Cn1c(O)c(N=NC(N)=S)c2ccccc21,11.1,8.5,23.8,1.2,4.0,-2.1,x,x
Cc1ccc2nc(-c3ccc(NC(=O)CSc4ccccc4)cc3)[nH]c2c1,-118.5,-152.6,-108.0,-26.1,37.9,-10.0,-117.6,x
Cc1cccc(NC(=O)C2CCCN(S(=O)(=O)c3c(C)nn(C)c3C)C2)c1 (stereo not drawn),-14.8,-6.5,-1.8,3.7,-1.4,-2.0,x,x
Cc1ccc(Cl)cc1NC1=NC(=S)N(C(C)C)C12CCCCC2,-11.2,0.9,-15.3,0.6,7.0,-3.8,x,x
COc1ccc(-c2nc(NC(=O)c3n[nH]c(=O)c4ccccc34)sc2C)cc1,i,-41.6,-1.7,-0.7,-7.8,6.4,x,-52.5
Brc1ccccc1-c1nc(-c2ccccc2)no1,-303.3,-153.4,x,2.5,4.0,x,-97.8,-329.3
Cc1ccc[n+](CC(=O)/C=C2\N(C)c3ccccc3C2(C)C)c1,48.3*,55.4*,-12.1,0.1,0.4,-5.7,10.2,1.5
CCN(CC)c1ccc2cc(C(=O)Nc3ccccn3)c(=O)oc2c1,-365.1,-156.5,-134.0,5.0,28.7,-2.5,-137.8,-283.9
CC(C)(C)c1ccc(NC(=O)Nc2ccc(F)cc2)cc1,-255.0,-170.0,-105.4,1.0,-8.5,-7.8,-171.2,-316.9
CCOC(=O)c1sc2nc(-c3ccccc3)ccc2c1N,-335.9,-296.0,-86.7,3.4,-1.3,0.5,-79.5,-187.8
SMILES,697 NFkB inh,Jurkat NFkB inh,NR2E3 ag-1,NR2E3 ag-2,GASC-1 inh,GalR3 antag,Jurkat NFkB conf,697 NFkB conf
CCc1ccc(NC(=O)c2cnn(-c3ccccc3)c2C)cc1,-293.2,-215.4,-129.5,0.2,3.7,-10.8,-144.7,-298.1
Cc1ccc(NC(=O)N2CCc3ccccc32)cc1C,-405.6,-180.2,-122.3,-2.3,5.5,-5.0,-151.2,-297.7
O=C1COc2ccc(C(=O)COC(=O)CCc3ccc(S(=O)(=O)N4CCOCC4)cc3)cc2N1,4.6,12.0,-14.9,-3.7,-8.3,2.2,x,x
O=C(/C=C\Nc1ccc2c(c1)OCO2)c1ccc(Cl)s1,-406.5,-201.2,-61.8,0.6,1.2,-0.5,-18.4,-105.8
COc1cccc(-c2nc(CSCC(=O)N3CCc4ccccc43)c(C)o2)c1,6.4,-3.1,10.7,-5.2,0.6,-5.5,x,x
O=C(O)c1cccc(COc2ccc3c(c2)CCC3)c1,61.5*,70.0*,-170.8,3.4,-0.9,5.0,63.9*,45.1*
COc1ccc(-c2cc(-c3ccccc3)no2)cc1,-351.1,-224.1,-127.6,2.6,-1.3,-3.3,-145.4,-375.6
CC1CN(c2ncnc3c2cnn3-c2ccc(Cl)cc2)CC(C)O1 (stereo not drawn),-196.5,-187.3,-37.4,0.6,1.1,3.3,-70.8,x
Cc1ccsc1/C=N/Nc1nc2ccccc2s1,-342.2,-198.2,-141.2,-2.5,-386.6,-1.6,-97.7,-272.6
CCOc1ccc2nc(NC(=S)N(C)C)sc2c1,-395.3,-201.3,21.0,-2.9,8.3,-7.5,-79.0,-246.3
N/C(=N\OC(=O)c1ccc(Cl)cc1)c1[nH]ncc1Br,-394.1,-138.2,-181.0,-1.2,-3.7,-2.9,x,-275.4
O=C(Nc1ncc(Cc2ccc(SC(F)F)cc2)s1)c1ccc(OC(F)F)cc1,-494.7,75.9*,10.2,-0.1,4.1,9.9,57.7*,-274.2
CCOc1ccccc1NC(=O)CN(c1cc(C)cc(C)c1)S(=O)(=O)c1c(C)noc1C,2.8,-0.8,-17.1,4.1,7.5,1.8,x,x
CC(C)(C)c1ccc(C(=O)CCC(=O)OCC(=O)NCCc2ccc(S(N)(=O)=O)cc2)cc1,17.9,-2.7,-11.5,0.1,-7.1,-7.0,x,x
COC(=O)/C(=C1/Oc2cc(C)oc(=O)c2S1)C(F)(F)F,-324.5,69.2*,45.1,6.9,-9.0,-6.3,10.8,-197.5
COc1ccc(-n2ncc3c(NCC(C)C)ncnc32)cc1,-326.9,-185.4,-128.4,0.3,1.1,-1.0,-136.0,-300.2
O=C(/C=C/Nc1ccc(F)cc1F)c1cccs1,-364.2,-168.2,-133.2,1.4,-10.2,0.8,-37.4,-196.8

# High-throughput results: PubChem BioAssay, several laboratories
